Test results from ChEMBL document CHEMBL1155167, “Fluoroquinolone resistance in atypical pneumococci and oral streptococci: evidence of horizontal gene transfer of fluoroquinolone resistance determinants from Streptococcus pneumoniae” (2007).
Converted amounts (≈) assume the structure as drawn.

How the values were obtained:
[1] = tested on: Streptococcus pneumoniae; assay: Antimicrobial activity against Streptococcus pneumoniae L22 with parC Lys137Asn and parE Ile460Val mutation by broth dilution method
[2] = tested on: Streptococcus pneumoniae; assay: Antimicrobial activity against atypical Streptococcus pneumoniae L4 by broth dilution method
[3] = tested on: Streptococcus viridans; assay: Antimicrobial activity against Viridans streptococcus L18 with gyrA Ser114Gly, Asp142Asn, gyrB Ser494Thr and parE Ile460Val mutation by broth dilution method; type: functional
Summary of the method: (§1)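 Ciprofloxacin and levofloxacin MICs were determined by broth dilution following CLSI (formerly NCCLS) guidance. S. pneumoniae ATCC 6303 and ATCC 49619 served as control strains. Reference strains were S. mitis ATCC 49456 and S. oralis ATCC 10557. The clinical isolates came from patients at a Hong Kong teaching hospital.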

[4] = tested on: Streptococcus oralis; assay: Antimicrobial activity against Streptococcus oralis HK122 with gyrA Ser114Gly, and parC Ser52Gly, Asn91Asp mutation by broth dilution method; type: functional; summary of the method: as §1
[5] = tested on: Streptococcus pneumoniae; assay: Antimicrobial activity against atypical Streptococcus pneumoniae L10 with gyrA Ser81Phe and parC Lys197Asn mutation by broth dilution method
[6] = tested on: Streptococcus mitis; assay: Antimicrobial activity against Streptococcus mitis HK135786 with gyrA Ser114Gly, and parC Ser52Gly, Asn91Asp mutation by broth dilution method; type: functional; summary of the method: as §1
[7] = tested on: Streptococcus oralis; assay: Antimicrobial activity against Streptococcus oralis HK62 with gyrA Ser114Gly, and parC Ser52Gly, Asn91Asp mutation by broth dilution method; type: functional; summary of the method: as §1
[8] = tested on: Streptococcus oralis; assay: Antimicrobial activity against Streptococcus oralis HK417 with gyrA Ser114Gly, and parC Ser52Gly, Asn91Asp mutation by broth dilution method; type: functional; summary of the method: as §1
[9] = tested on: Streptococcus oralis; assay: Antimicrobial activity against Streptococcus oralis ATCC 10557 with gyrA Ser114Gly, and parC Ser52Gly, Asn91Asp mutation by broth dilution method; type: functional; summary of the method: as §1
[10] = tested on: Streptococcus pneumoniae; assay: Antimicrobial activity against atypical Streptococcus pneumoniae L8 with parC Ser52Gly, Phe55His, Ser58Gly, Asn91Asp, Lys197Asn mutation by broth dilution method
[11] = tested on: Streptococcus oralis; assay: Antimicrobial activity against Streptococcus oralis HK386 with gyrA Ser114Gly, and parC Ser52Gly, Asn91Asp mutation by broth dilution method; type: functional; summary of the method: as §1
[12] = tested on: Streptococcus pneumoniae; assay: Antimicrobial activity against atypical Streptococcus pneumoniae L9 with gyrA Ser114Gly, gyrB Ser494Thr and parC Lys137Asn mutation by broth dilution method
[13] = tested on: Streptococcus mitis; assay: Antimicrobial activity against Streptococcus mitis HK666 with gyrA Ser114Gly, and parC Ser52Gly, Asn91Asp, Glu135Asp mutation by broth dilution method; type: functional; summary of the method: as §1
[14] = tested on: Streptococcus pneumoniae; assay: Antimicrobial activity against atypical Streptococcus pneumoniae L3 with parC Lys137Asn mutation by broth dilution method
[15] = tested on: Streptococcus oralis; assay: Antimicrobial activity against Streptococcus oralis HK300 with gyrA Ser114Gly, and parC Ser52Gly, Asn91Asp mutation by broth dilution method; type: functional; summary of the method: as §1
[16] = tested on: Streptococcus mitis; assay: Antimicrobial activity against Streptococcus mitis HK680 with gyrA Ser114Gly, and parC Ser52Gly, Asn91Asp mutation by broth dilution method; type: functional; summary of the method: as §1
[17] = tested on: Streptococcus mitis; assay: Antimicrobial activity against Streptococcus mitis HK29 with gyrA Ser114Gly, and parC Ser52Gly, Asn91Asp mutation by broth dilution method; type: functional; summary of the method: as §1
[18] = tested on: Streptococcus oralis; assay: Antimicrobial activity against Streptococcus oralis HK816 with gyrA Ser81Leu, Ser114Gly and parC Ser52Gly, Ser79Tyr, Asn91Asp mutation by broth dilution method; type: functional; summary of the method: as §1
[19] = tested on: Streptococcus oralis; assay: Antimicrobial activity against Streptococcus oralis HK754 with gyrA Ser81Leu, Ser114Gly, gyrB Ser494Thr, parC Ser52Gly, Asp83Tyr, Asn91Asp and parE Arg447Ser mutation by broth dilution method; type: functional; summary of the method: as §1
[20] = tested on: Streptococcus oralis; assay: Antimicrobial activity against Streptococcus oralis HK299 with gyrA Ser114Gly, and parC Ser52Gly, Asn91Asp mutation by broth dilution method; type: functional; summary of the method: as §1
[21] = tested on: Streptococcus pneumoniae; assay: Antimicrobial activity against Streptococcus pneumoniae L24 with gyrA Ser81Phe, gyrB Ser494Thr, parC Asp83Asn, Lys137Asn and parE Ile460Val mutation by broth dilution method
[22] = tested on: Streptococcus oralis; assay: Antimicrobial activity against Streptococcus oralis HK553 with gyrA Ser114Gly, and parC Ser52Gly, Asn91Asp mutation by broth dilution method; type: functional; summary of the method: as §1
[23] = tested on: Streptococcus pneumoniae; assay: Antimicrobial activity against atypical Streptococcus pneumoniae L11 with parC Ser52Gly, Asn91Asp, Glu135Asp mutation by broth dilution method
[24] = tested on: Streptococcus oralis; assay: Antimicrobial activity against Streptococcus oralis HK51with gyrA Ser114Gly, and parC Ser52Gly, Asn91Asp mutation by broth dilution method; type: functional; summary of the method: as §1
[25] = tested on: Streptococcus mitis; assay: Antimicrobial activity against Streptococcus mitis HK651 with gyrA Ser114Gly, and parC Ser52Gly, Asn91Asp mutation by broth dilution method; type: functional; summary of the method: as §1
[26] = tested on: Streptococcus viridans; assay: Antimicrobial activity against Viridans streptococcus L7 with gyrA Ser114Gly, gyrB Ser494Thr and parC Ser52Gly, Asn91Asp mutation by broth dilution method; type: functional; summary of the method: as §1
[27] = tested on: Streptococcus oralis; assay: Antimicrobial activity against Streptococcus oralis HK271 with gyrA Ser114Gly, and parC Ser52Gly, Asn91Asp mutation by broth dilution method; type: functional; summary of the method: as §1
[28] = tested on: Streptococcus mitis; assay: Antimicrobial activity against Streptococcus mitis ATCC 49456 with gyrA Ser114Gly, and parC Ser52Gly, Asn91Asp, Glu135Asp mutation by broth dilution method; type: functional; summary of the method: as §1
[29] = tested on: Streptococcus mitis; assay: Antimicrobial activity against Streptococcus mitis HK467 with gyrA Ser114Gly, Leu155Val and parC Ser52Gly, Asn91Asp, mutation by broth dilution method; type: functional; summary of the method: as §1

Question: For `O=C(O)c1cn(C2CC2)c2cc(N3CCNCC3)c(F)cc2c1=O` [CIPROFLOXACIN], which MIC [1] is on record?
Answer: 4 µg/mL (≈ 12.1 µM)

Question: And the MIC [2]?
Answer: 4 µg/mL (≈ 12.1 µM)

Question: And the MIC [3]?
Answer: 4 µg/mL (≈ 12.1 µM)

Question: And the MIC [4]?
Answer: 4 µg/mL (≈ 12.1 µM)

Question: And the MIC [5]?
Answer: 4 µg/mL (≈ 12.1 µM)

Question: And the MIC [6]?
Answer: 4 µg/mL (≈ 12.1 µM)

Question: What about the MIC [7] of the same molecule?
Answer: 4 µg/mL (≈ 12.1 µM)

Question: What about the MIC [8] of the same molecule?
Answer: 2 µg/mL (≈ 6.04 µM)

Question: And the MIC [9]?
Answer: 2 µg/mL (≈ 6.04 µM)

Question: What about the MIC [10] of the same molecule?
Answer: 8 µg/mL (≈ 24.1 µM)

Question: And the MIC [11]?
Answer: 4 µg/mL (≈ 12.1 µM)

Question: What about the MIC [12] of the same molecule?
Answer: 4 µg/mL (≈ 12.1 µM)

Question: And the MIC [13]?
Answer: 2 µg/mL (≈ 6.04 µM)

Question: And the MIC [14]?
Answer: 4 µg/mL (≈ 12.1 µM)

Question: What about the MIC [15] of the same molecule?
Answer: 4 µg/mL (≈ 12.1 µM)

Question: And the MIC [16]?
Answer: 2 µg/mL (≈ 6.04 µM)

Question: What about the MIC [17] of the same molecule?
Answer: 4 µg/mL (≈ 12.1 µM)

Question: And the MIC [18]?
Answer: 32 µg/mL (≈ 96.6 µM)

Question: And the MIC [19]?
Answer: 128 µg/mL (≈ 386 µM)

Question: What about the MIC [20] of the same molecule?
Answer: 4 µg/mL (≈ 12.1 µM)

Question: And the MIC [21]?
Answer: ≥ 16 µg/mL

Question: What about the MIC [22] of the same molecule?
Answer: 2 µg/mL (≈ 6.04 µM)

Question: And the MIC [23]?
Answer: 8 µg/mL (≈ 24.1 µM)

Question: And the MIC [24]?
Answer: 4 µg/mL (≈ 12.1 µM)

Question: And the MIC [25]?
Answer: 1 µg/mL (≈ 3.02 µM)

Question: And the MIC [26]?
Answer: 4 µg/mL (≈ 12.1 µM)

Question: And the MIC [27]?
Answer: 4 µg/mL (≈ 12.1 µM)

Question: And the MIC [28]?
Answer: 1 µg/mL (≈ 3.02 µM)

Question: And the MIC [29]?
Answer: 2 µg/mL (≈ 6.04 µM)
